Source: ChEMBL document CHEMBL1153775, “Synthesis, structure elucidation and antitumour activity of N-substituted amides of 3-(3-ethylthio-1,2,4-triazol-5-yl)propenoic acid” (Eur J Med Chem, 2009)

Experiments:
[1] = Cytotoxicity against human HSF cells assessed as growth inhibition at 0.14 mM after 72 hrs by spectrophotometer using BrdU labeling; type: cell-based; conditions: read-out: GI
A549 [2] = test: Cytotoxicity against human A549 cells assessed as growth inhibition at 0.28 mM after 72 hrs by spectrophotometer using BrdU labeling; type: functional; conditions: A549, 72 h, read-out: GI
T47D [3] = test: Cytotoxicity against human T47D cells assessed as growth inhibition at 0.28 mM after 72 hrs by spectrophotometer using BrdU labeling; type: functional; conditions: read-out: GI
In short: (§1)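 Human breast carcinoma T47D cells were plated at 10⁴ cells per mL on microtiter plates. Each compound was added at three doses, given as mM equivalents of three mass concentrations. Plates were incubated for 24, 48 or 72 h. The read-out was percent growth inhibition (GI).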

T47D [4] = test: Cytotoxicity against human T47D cells assessed as growth inhibition at 0.14 mM after 72 hrs by spectrophotometer using BrdU labeling; type: functional; conditions: read-out: GI
[5] = Cytotoxicity against human HSF cells assessed as growth inhibition at 0.03 mM after 48 hrs by spectrophotometer using BrdU labeling; type: cell-based; conditions: read-out: GI
T47D [6] = test: Cytotoxicity against human T47D cells assessed as growth inhibition at 0.03 mM after 48 hrs by spectrophotometer using BrdU labeling; type: functional; conditions: read-out: GI
A549 [7] = test: Cytotoxicity against human A549 cells assessed as growth inhibition at 0.03 mM after 48 hrs by spectrophotometer using BrdU labeling; type: functional; conditions: A549, 48 h, read-out: GI
T47D [8] = test: Cytotoxicity against human T47D cells assessed as growth inhibition at 0.14 mM after 48 hrs by spectrophotometer using BrdU labeling; type: functional; conditions: read-out: GI
T47D [9] = test: Cytotoxicity against human T47D cells assessed as growth inhibition at 0.03 mM after 72 hrs by spectrophotometer using BrdU labeling; type: functional; conditions: read-out: GI
A549 [10] = test: Cytotoxicity against human A549 cells assessed as growth inhibition at 0.14 mM after 48 hrs by spectrophotometer using BrdU labeling; type: functional; conditions: A549, 48 h, read-out: GI
A549 [11] = test: Cytotoxicity against human A549 cells assessed as growth inhibition at 0.14 mM after 24 hrs by spectrophotometer using BrdU labeling; type: functional; conditions: A549, 24 h, read-out: GI
T47D [12] = test: Cytotoxicity against human T47D cells assessed as growth inhibition at 0.14 mM after 24 hrs by spectrophotometer using BrdU labeling; type: functional; conditions: read-out: GI
A549 [13] = test: Cytotoxicity against human A549 cells assessed as growth inhibition at 0.28 mM after 24 hrs by spectrophotometer using BrdU labeling; type: functional; conditions: A549, 24 h, read-out: GI
A549 [14] = test: Cytotoxicity against human A549 cells assessed as growth inhibition at 0.14 mM after 72 hrs by spectrophotometer using BrdU labeling; type: functional; conditions: A549, 72 h, read-out: GI
A549 [15] = test: Cytotoxicity against human A549 cells assessed as growth inhibition at 0.28 mM after 48 hrs by spectrophotometer using BrdU labeling; type: functional; conditions: A549, 48 h, read-out: GI
[16] = Cytotoxicity against human HSF cells assessed as growth inhibition at 0.28 mM after 24 hrs by spectrophotometer using BrdU labeling; type: cell-based; conditions: read-out: GI
T47D [17] = test: Cytotoxicity against human T47D cells assessed as growth inhibition at 0.28 mM after 48 hrs by spectrophotometer using BrdU labeling; type: functional; conditions: read-out: GI; in short: as §1
[18] = Cytotoxicity against human HSF cells assessed as growth inhibition at 0.03 mM after 24 hrs by spectrophotometer using BrdU labeling; type: cell-based; conditions: read-out: GI
[19] = Cytotoxicity against human HSF cells assessed as growth inhibition at 0.28 mM after 72 hrs by spectrophotometer using BrdU labeling; type: cell-based; conditions: read-out: GI
[20] = Cytotoxicity against human HSF cells assessed as growth inhibition at 0.28 mM after 48 hrs by spectrophotometer using BrdU labeling; type: cell-based; conditions: read-out: GI
T47D [21] = test: Cytotoxicity against human T47D cells assessed as growth inhibition at 0.03 mM after 24 hrs by spectrophotometer using BrdU labeling; type: functional; conditions: read-out: GI
A549 [22] = test: Cytotoxicity against human A549 cells assessed as growth inhibition at 0.03 mM after 72 hrs by spectrophotometer using BrdU labeling; type: functional; conditions: A549, 72 h, read-out: GI
A549 [23] = test: Cytotoxicity against human A549 cells assessed as growth inhibition at 0.03 mM after 24 hrs by spectrophotometer using BrdU labeling; type: functional; conditions: A549, 24 h, read-out: GI
[24] = Cytotoxicity against human HSF cells assessed as growth inhibition at 0.14 mM after 48 hrs by spectrophotometer using BrdU labeling; type: cell-based; conditions: read-out: GI
[25] = Cytotoxicity against human HSF cells assessed as growth inhibition at 0.14 mM after 24 hrs by spectrophotometer using BrdU labeling; type: cell-based; conditions: read-out: GI
T47D [26] = test: Cytotoxicity against human T47D cells assessed as growth inhibition at 0.28 mM after 24 hrs by spectrophotometer using BrdU labeling; type: functional; conditions: read-out: GI; in short: as §1
[27] = Cytotoxicity against human HSF cells assessed as growth inhibition at 0.03 mM after 72 hrs by spectrophotometer using BrdU labeling; type: cell-based; conditions: read-out: GI
T47D [28] = test: Cytotoxicity against human T47D cells assessed as growth inhibition at 0.17 mM after 72 hrs by spectrophotometer using BrdU labeling; type: functional; conditions: read-out: GI; in short: as §1
[29] = Cytotoxicity against human HSF cells assessed as growth inhibition at 0.17 mM after 48 hrs by spectrophotometer using BrdU labeling; type: cell-based; conditions: read-out: GI
A549 [30] = test: Cytotoxicity against human A549 cells assessed as growth inhibition at 0.17 mM after 72 hrs by spectrophotometer using BrdU labeling; type: functional; conditions: A549, 72 h, read-out: GI
[31] = Cytotoxicity against human HSF cells assessed as growth inhibition at 0.35 mM after 72 hrs by spectrophotometer using BrdU labeling; type: cell-based; conditions: read-out: GI
T47D [32] = test: Cytotoxicity against human T47D cells assessed as growth inhibition at 0.35 mM after 72 hrs by spectrophotometer using BrdU labeling; type: functional; conditions: read-out: GI; in short: as §1
A549 [33] = test: Cytotoxicity against human A549 cells assessed as growth inhibition at 0.17 mM after 48 hrs by spectrophotometer using BrdU labeling; type: functional; conditions: A549, 48 h, read-out: GI
[34] = Cytotoxicity against human HSF cells assessed as growth inhibition at 0.35 mM after 24 hrs by spectrophotometer using BrdU labeling; type: cell-based; conditions: read-out: GI
[35] = Cytotoxicity against human HSF cells assessed as growth inhibition at 0.17 mM after 24 hrs by spectrophotometer using BrdU labeling; type: cell-based; conditions: read-out: GI
T47D [36] = test: Cytotoxicity against human T47D cells assessed as growth inhibition at 0.17 mM after 48 hrs by spectrophotometer using BrdU labeling; type: functional; conditions: read-out: GI; in short: as §1
A549 [37] = test: Cytotoxicity against human A549 cells assessed as growth inhibition at 0.35 mM after 48 hrs by spectrophotometer using BrdU labeling; type: functional; conditions: A549, 48 h, read-out: GI
A549 [38] = test: Cytotoxicity against human A549 cells assessed as growth inhibition at 0.35 mM after 72 hrs by spectrophotometer using BrdU labeling; type: functional; conditions: A549, 72 h, read-out: GI
A549 [39] = test: Cytotoxicity against human A549 cells assessed as growth inhibition at 0.17 mM after 24 hrs by spectrophotometer using BrdU labeling; type: functional; conditions: A549, 24 h, read-out: GI
[40] = Cytotoxicity against human HSF cells assessed as growth inhibition at 0.17 mM after 72 hrs by spectrophotometer using BrdU labeling; type: cell-based; conditions: read-out: GI
[41] = Cytotoxicity against human HSF cells assessed as growth inhibition at 0.35 mM after 48 hrs by spectrophotometer using BrdU labeling; type: cell-based; conditions: read-out: GI
A549 [42] = test: Cytotoxicity against human A549 cells assessed as growth inhibition at 0.35 mM after 24 hrs by spectrophotometer using BrdU labeling; type: functional; conditions: A549, 24 h, read-out: GI
T47D [43] = test: Cytotoxicity against human T47D cells assessed as growth inhibition at 0.35 mM after 48 hrs by spectrophotometer using BrdU labeling; type: functional; conditions: read-out: GI; in short: as §1
T47D [44] = test: Cytotoxicity against human T47D cells assessed as growth inhibition at 0.17 mM after 24 hrs by spectrophotometer using BrdU labeling; type: functional; conditions: read-out: GI; in short: as §1
T47D [45] = test: Cytotoxicity against human T47D cells assessed as growth inhibition at 0.35 mM after 24 hrs by spectrophotometer using BrdU labeling; type: functional; conditions: read-out: GI; in short: as §1

CCSc1n[nH]c(/C=C\C(=O)Nc2ccc(Br)cc2)n1
inhibition at 72 h, 140 µM [1]: 75% | inhibition of growth at 280 µM (A549 [2]): 75% | inhibition of growth at 280 µM (T47D [3]): 25% | inhibition of growth at 140 µM (T47D [4]): 25% | inhibition at 48 h, 30 µM [5]: 0% | inhibition of growth at 30 µM (T47D [6]): 0% | inhibition of growth at 30 µM (A549 [7]): 25% | inhibition of growth at 140 µM (T47D [8]): 10% | inhibition of growth at 30 µM (T47D [9]): 0% | inhibition of growth at 140 µM (A549 [10]): 50% | inhibition of growth at 140 µM (A549 [11]): 50% | inhibition of growth at 140 µM (T47D [12]): 5% | inhibition of growth at 280 µM (A549 [13]): 50% | inhibition of growth at 140 µM (A549 [14]): 50% | inhibition of growth at 280 µM (A549 [15]): 50% | inhibition at 24 h, 280 µM [16]: 75% | inhibition of growth at 280 µM (T47D [17]): 20% | inhibition at 24 h, 30 µM [18]: 0% | inhibition at 72 h, 280 µM [19]: 50% | inhibition at 48 h, 280 µM [20]: 75% | inhibition of growth at 30 µM (T47D [21]): 0% | inhibition of growth at 30 µM (A549 [22]): 0% | inhibition of growth at 30 µM (A549 [23]): 25% | inhibition at 48 h, 140 µM [24]: 75% | inhibition at 24 h, 140 µM [25]: 75% | inhibition of growth at 280 µM (T47D [26]): 5% | inhibition at 72 h, 30 µM [27]: 0%

CCSc1n[nH]c(/C=C\C(=O)Nc2cccc(C)c2)n1
inhibition of growth at 170 µM (T47D [28]): 25% | inhibition at 48 h, 170 µM [29]: 50% | inhibition of growth at 170 µM (A549 [30]): 25% | inhibition at 48 h, 30 µM [5]: 0% | inhibition at 72 h, 350 µM [31]: 50% | inhibition of growth at 30 µM (T47D [6]): 5% | inhibition of growth at 30 µM (A549 [7]): 5% | inhibition of growth at 30 µM (T47D [9]): 5% | inhibition of growth at 350 µM (T47D [32]): 25% | inhibition of growth at 170 µM (A549 [33]): 50% | inhibition at 24 h, 30 µM [18]: 0% | inhibition at 24 h, 350 µM [34]: 5% | inhibition at 24 h, 170 µM [35]: 50% | inhibition of growth at 170 µM (T47D [36]): 5% | inhibition of growth at 30 µM (T47D [21]): 0% | inhibition of growth at 350 µM (A549 [37]): 50% | inhibition of growth at 30 µM (A549 [22]): 0% | inhibition of growth at 350 µM (A549 [38]): 50% | inhibition of growth at 30 µM (A549 [23]): 20% | inhibition of growth at 170 µM (A549 [39]): 50% | inhibition at 72 h, 170 µM [40]: 50% | inhibition at 72 h, 30 µM [27]: 0% | inhibition at 48 h, 350 µM [41]: 50% | inhibition of growth at 350 µM (A549 [42]): 50% | inhibition of growth at 350 µM (T47D [43]): 0% | inhibition of growth at 170 µM (T47D [44]): 5% | inhibition of growth at 350 µM (T47D [45]): 0%
